ChEMBL document CHEMBL1156580, “A facile regioselective synthesis of novel spiro-thioxanthene and spiro-xanthene-9',2-[1,3,4]thiadiazole derivatives as potential analgesic and anti-inflammatory agents” (Bioorg Med Chem Lett, 2008)

These compounds were tested on Rattus norvegicus (assay: Antiinflammatory activity in Sprague-Dawley rat assessed as inhibition of carrageenan-induced paw edema at 70 mg/kg, po after 4 hrs relative to control). Settings: not given.
Assay type: functional
Method in brief: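 Winter carrageenin paw oedema in adult male Sprague–Dawley rats (150–180 g, six per group), fasted overnight with water available. Dosing was 70 mg/kg po in 1% CMC, with controls on vehicle alone, 1 h before 0.1 mL 1.0% carrageenin into the right hind plantar region. Paw volume was read by plethysmometer before and 4 h after, giving % inhibition versus control.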
`CC(=O)C1=NN(c2ccccc2)C2(S1)c1ccccc1Sc1ccccc12` was tested, and the inhibition in vivo at 70 mg/kg was 75%.
`CC(=O)C1=NN(c2ccc([N+](=O)[O-])cc2)C2(S1)c1ccccc1Sc1ccccc12` gave an inhibition in vivo at 70 mg/kg of 86%.
Work on `CC(=O)C1=NN(c2ccccc2)SC12c1ccccc1Oc1ccccc12` yielded an inhibition in vivo at 70 mg/kg of 79%.
In the case of `CC(=O)C1=NN(c2ccc(Br)cc2)SC12c1ccccc1Oc1ccccc12`, the inhibition in vivo at 70 mg/kg is reported as 76%.
`CCOC(=O)C1=NN(c2ccc(C)cc2)C2(S1)c1ccccc1Sc1ccccc12` gave an inhibition in vivo at 70 mg/kg of 71%.
For `CC(=O)C1=NN(c2ccc([N+](=O)[O-])cc2)SC12c1ccccc1Oc1ccccc12`, the inhibition in vivo at 70 mg/kg was 84%.
For `c1ccc(C2=NN(c3ccccc3)C3(S2)c2ccccc2Sc2ccccc23)cc1`, the inhibition in vivo at 70 mg/kg was 85%.
Compound `CC(=O)C1=NN(c2ccc(Cl)cc2)C2(S1)c1ccccc1Sc1ccccc12` has an inhibition in vivo at 70 mg/kg of 82%.
`CC(=O)C1=NN(c2ccc(Cl)cc2)SC12c1ccccc1Oc1ccccc12` showed an inhibition in vivo at 70 mg/kg of 82%.
`CC(C)Cc1ccc(C(C)C(=O)O)cc1` (configuration not stated) [IBUPROFEN] showed an inhibition in vivo at 70 mg/kg of 92%.

What follows are compounds tested on Rattus norvegicus (assay: Acute toxicity in Sprague-Dawley rat assessed as behavioral changes up to 200 mg/kg, po). Settings: in vivo.
Assay type: organism-based
Parameters: dose 200 mg/kg, route oral
Method in brief: (§1)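 Male Sprague–Dawley rats (200–250 g), housed individually under 12 h light–dark, split into four groups, each given a different single dose by oral gavage. Animals were then watched for deaths or other behavioural changes.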
With `c1ccc(C2=NN(c3ccccc3)C3(S2)c2ccccc2Sc2ccccc23)cc1` the Activity was “Non-toxic”.
With `CC(=O)C1=NN(c2ccc(Cl)cc2)C2(S1)c1ccccc1Sc1ccccc12` the Activity was “Non-toxic”.

What follows are compounds tested on Rattus norvegicus (assay: Acute toxicity in Sprague-Dawley rat assessed as survival up to 200 mg/kg, po). Settings: in vivo.
Assay type: organism-based
Parameters: dose 200 mg/kg, route oral
Method in brief: as §1
With `c1ccc(C2=NN(c3ccccc3)C3(S2)c2ccccc2Sc2ccccc23)cc1` the Activity was “Non-toxic”.
With `CC(=O)C1=NN(c2ccc(Cl)cc2)C2(S1)c1ccccc1Sc1ccccc12` the Activity was “Non-toxic”.

These compounds were tested on Rattus norvegicus (assay: Acute toxicity in Sprague-Dawley rat assessed as toxicological changes up to 200 mg/kg, po). Settings: in vivo.
Assay type: organism-based
Parameters: dose 200 mg/kg, route oral
Method in brief: as §1
For `c1ccc(C2=NN(c3ccccc3)C3(S2)c2ccccc2Sc2ccccc23)cc1`, the Activity was “Non-toxic”.
`CC(=O)C1=NN(c2ccc(Cl)cc2)C2(S1)c1ccccc1Sc1ccccc12` was tested, and the Activity was “Non-toxic”.

Each compound was assayed on Mus musculus (assay: Analgesic activity in Swiss mouse assessed as inhibition of acetic acid-induced writhing responses at 70 mg/kg, po after 1 hr relative to control). Settings: not given.
`CC(=O)C1=NN(c2ccc([N+](=O)[O-])cc2)C2(S1)c1ccccc1Sc1ccccc12` showed an inhibition in vivo at 70 mg/kg of 73%.
`CC(=O)C1=NN(c2ccc([N+](=O)[O-])cc2)SC12c1ccccc1Oc1ccccc12` gave an inhibition in vivo at 70 mg/kg of 56.6%.
`c1ccc(C2=NN(c3ccccc3)C3(S2)c2ccccc2Sc2ccccc23)cc1` was tested, and the inhibition in vivo at 70 mg/kg was 59%.
`CC(=O)C1=NN(c2ccc(Cl)cc2)C2(S1)c1ccccc1Sc1ccccc12` gave an inhibition in vivo at 70 mg/kg of 57%.
`CC(=O)C1=NN(c2ccc(Cl)cc2)SC12c1ccccc1Oc1ccccc12` gave an inhibition in vivo at 70 mg/kg of 72%.
For `CC(C)Cc1ccc(C(C)C(=O)O)cc1` (configuration not stated) [IBUPROFEN], the inhibition in vivo at 70 mg/kg was 83.5%.
